Tests used:
Salmonella typhimurium [1] = test: Antibacterial activity against Salmonella Typhimurium ATCC 13311 incubated for 24 hrs followed by serial sub-cultivation for 24 hrs by microdilution; format: functional, Salmonella enterica subsp. enterica serovar Typhimurium; details: Salmonella enterica, ATCC 13311, 24 h
Method in brief: (§1)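 MBC: after the 24 h LB broth microdilution (1.0 × 10⁴ CFU per well, 160 rpm), wells were serially sub-cultured into fresh broth plates and incubated a further 24 h. MBC is the lowest concentration with no visible growth, taken as 99.5% killing of the original inoculum. Duplicate, repeated three times.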

Aspergillus ochraceus [2] = test: Antifungal activity against Aspergillus ochraceus after 72 hrs by serial dilution technique
Penicillium ochrochloron [3] = test: Ratio of ketoconazole to compound for Penicillium ochrochloron ATCC 9112; format: functional
Aspergillus ochraceus [4] = test: Ratio of ketoconazole to compound for Aspergillus ochraceus ATCC 12066; format: functional
Aspergillus fumigatus [5] = test: Ratio of ketoconazole to compound for Aspergillus fumigatus isolated from human; format: functional
Listeria monocytogenes [6] = test: Antibacterial activity against Listeria monocytogenes NCTC 7973 after 24 hrs by microdilution method; format: functional; details: NCTC 7973, 24 h
Method in brief: (§2)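 Broth microdilution in 96-well plates. Bacterial suspensions were adjusted in sterile saline to 1.0 × 10⁵ CFU/ml, prepared daily and kept at 4 °C. Compound was added to LB broth with 1.0 × 10⁴ CFU per well and shaken at 160 rpm for 24 h at […] (so in the source). MIC is the lowest concentration with no visible growth under a binocular microscope. OD655 was also read. Duplicate, repeated three times.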

Micrococcus flavus [7] = test: Antibacterial activity against Micrococcus flavus ATCC 10240 incubated for 24 hrs followed by serial sub-cultivation for 24 hrs by microdilution; format: functional; details: ATCC 10240, 24 h; method in brief: as §1
Pseudomonas aeruginosa [8] = test: Antibacterial activity against Pseudomonas aeruginosa ATCC 27853 incubated for 24 hrs followed by serial sub-cultivation for 24 hrs by microdilution; format: functional; details: ATCC 27853, 24 h; method in brief: as §1
Aspergillus flavus [9] = test: Antifungal activity against Aspergillus flavus ATCC 9643 incubated for 72 hrs followed by serial sub-cultivation for 72 hrs by serial dilution technique; format: functional; details: ATCC 9643, 72 h
Method in brief: (§3)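 MFC: material from 72 h malt broth microdilution wells was serially sub-cultured into fresh broth plates and incubated a further 72 h at 28 °C. Fungicidal concentration is taken from growth after sub-culture. Duplicate, repeated three times.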

Pseudomonas aeruginosa [10] = test: Antibacterial activity against Pseudomonas aeruginosa ATCC 27853 after 24 hrs by microdilution method; format: functional; details: ATCC 27853, 24 h; method in brief: as §2
Aspergillus ochraceus [11] = test: Antifungal activity against Aspergillus ochraceus ATCC 12066 after 72 hrs by serial dilution technique; format: functional; details: ATCC 12066, 72 h
Method in brief: (§4)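 Modified microdilution in 96-well plates. Fungi were kept on malt agar at 4 °C. Spores were washed off in sterile 0.85% saline with 0.1% Tween 80. Compounds were dissolved at 1 mg/ml in 5% DMSO with 0.1% Tween 80 and added to malt broth with inoculum. Plates were shaken at 160 rpm for 72 h at 28 °C. Duplicate, repeated three times.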

Aspergillus ochraceus [12] = test: Antifungal activity against Aspergillus ochraceus ATCC 12066 incubated for 72 hrs followed by serial sub-cultivation for 72 hrs by serial dilution technique; format: functional; details: ATCC 12066, 72 h; method in brief: as §3
Enterococcus faecalis [13] = test: Antibacterial activity against Enterococcus faecalis isolated from human incubated for 24 hrs followed by serial sub-cultivation for 24 hrs by microdilution; format: functional; method in brief: as §1
Pseudomonas aeruginosa [14] = test: Ratio of ampicillin MIC to compound MIC for Pseudomonas aeruginosa ATCC 27853; format: functional
Talaromyces funiculosus [15] = test: Antifungal activity against Penicillium funiculosum ATCC 36839 after 72 hrs by serial dilution technique; format: functional; details: ATCC 36839, 72 h; method in brief: as §4
Escherichia coli [16] = test: Antibacterial activity against Escherichia coli ATCC 35210 after 24 hrs by microdilution method; format: functional; details: ATCC 35210, 24 h; method in brief: as §2
Escherichia coli [17] = test: Antibacterial activity against Escherichia coli ATCC 35210 incubated for 24 hrs followed by serial sub-cultivation for 24 hrs by microdilution; format: functional; details: ATCC 35210, 24 h; method in brief: as §1
Listeria monocytogenes [18] = test: Antibacterial activity against Listeria monocytogenes NCTC 7973 incubated for 24 hrs followed by serial sub-cultivation for 24 hrs by microdilution; format: functional; details: NCTC 7973, 24 h; method in brief: as §1
Candida albicans [19] = test: Antifungal activity against Candida albicans isolated from human incubated for 72 hrs followed by serial sub-cultivation for 72 hrs by serial dilution technique; format: functional; method in brief: as §3
Aspergillus flavus [20] = test: Antifungal activity against Aspergillus flavus ATCC 9643 after 72 hrs by serial dilution technique; format: functional; details: ATCC 9643, 72 h; method in brief: as §4
Staphylococcus aureus [21] = test: Antibacterial activity against Staphylococcus aureus ATCC 6538 after 24 hrs by microdilution method; format: functional; details: ATCC 6538, 24 h; method in brief: as §2
Candida albicans [22] = test: Ratio of bifonazole to compound for Candida albicans isolated from human; format: functional
Candida albicans [23] = test: Antifungal activity against Candida albicans isolated from human after 72 hrs by serial dilution technique; format: functional; method in brief: as §4
Penicillium ochrochloron [24] = test: Ratio of bifonazole to compound for Penicillium ochrochloron ATCC 9112; format: functional
Salmonella typhimurium [25] = test: Antibacterial activity against Salmonella Typhimurium ATCC 13311 after 24 hrs by microdilution method; format: functional, Salmonella enterica subsp. enterica serovar Typhimurium; details: Salmonella enterica, ATCC 13311, 24 h; method in brief: as §2
Trichoderma viride [26] = test: Ratio of bifonazole to compound for Trichoderma viride IAM 5061; format: functional
Aspergillus ochraceus [27] = test: Ratio of bifonazole to compound for Aspergillus ochraceus ATCC 12066; format: functional
Bacillus cereus [28] = test: Antibacterial activity against clinical isolate of Bacillus cereus incubated for 24 hrs followed by serial sub-cultivation for 24 hrs by microdilution; format: functional; method in brief: as §1
Enterococcus faecalis [29] = test: Antibacterial activity against Enterococcus faecalis isolated from human after 24 hrs by microdilution method; format: functional; method in brief: as §2
Talaromyces funiculosus [30] = test: Ratio of bifonazole to compound for Penicillium funiculosum ATCC 36839; format: functional
Aspergillus niger [31] = test: Antifungal activity against Aspergillus niger ATCC 6275 after 72 hrs by serial dilution technique; format: functional; details: ATCC 6275, 72 h; method in brief: as §4
Aspergillus niger [32] = test: Antifungal activity against Aspergillus niger ATCC 6275 incubated for 72 hrs followed by serial sub-cultivation for 72 hrs by serial dilution technique; format: functional; details: ATCC 6275, 72 h; method in brief: as §3
Trichoderma viride [33] = test: Antifungal activity against Trichoderma viride IAM 5061 after 72 hrs by serial dilution technique; format: functional; details: IAM 5061, 72 h; method in brief: as §4
Penicillium ochrochloron [34] = test: Antifungal activity against Penicillium ochrochloron ATCC 9112 after 72 hrs by serial dilution technique; format: functional; details: ATCC 9112, 72 h; method in brief: as §4
Penicillium ochrochloron [35] = test: Antifungal activity against Penicillium ochrochloron ATCC 9112 incubated for 72 hrs followed by serial sub-cultivation for 72 hrs by serial dilution technique; format: functional; details: ATCC 9112, 72 h; method in brief: as §3
Aspergillus fumigatus [36] = test: Antifungal activity against Aspergillus fumigatus isolated from human incubated for 72 hrs followed by serial sub-cultivation for 72 hrs by serial dilution technique; format: functional; method in brief: as §3
Staphylococcus aureus [37] = test: Antibacterial activity against Staphylococcus aureus ATCC 6538 incubated for 24 hrs followed by serial sub-cultivation for 24 hrs by microdilution method; format: functional; details: ATCC 6538, 24 h; method in brief: as §1
Candida albicans [38] = test: Ratio of ketoconazole to compound for Candida albicans isolated from human; format: functional
Trichoderma viride [39] = test: Antifungal activity against Trichoderma viride IAM 5061 incubated for 72 hrs followed by serial sub-cultivation for 72 hrs by serial dilution technique; format: functional; details: IAM 5061, 72 h; method in brief: as §3
Micrococcus flavus [40] = test: Antibacterial activity against Micrococcus flavus ATCC 10240 after 24 hrs by microdilution method; format: functional; details: ATCC 10240, 24 h; method in brief: as §2
Talaromyces funiculosus [41] = test: Antifungal activity against Penicillium funiculosum ATCC 36839 incubated for 72 hrs followed by serial sub-cultivation for 72 hrs by serial dilution technique; format: functional; details: ATCC 36839, 72 h; method in brief: as §3
Aspergillus niger [42] = test: Ratio of bifonazole to compound for Aspergillus niger ATCC 6275; format: functional
Bacillus cereus [43] = test: Antibacterial activity against clinical isolate of Bacillus cereus after 24 hrs by microdilution method; format: functional; method in brief: as §2

CCCNc1nc(C)c(C(=O)/C=C/c2ccccc2)s1
10: Ratio (Penicillium ochrochloron [3]) | Ratio (Aspergillus ochraceus [4]) | Ratio (Aspergillus fumigatus [5]) | Ratio (Pseudomonas aeruginosa [14]) | Ratio (Candida albicans [22]) | Ratio (Penicillium ochrochloron [24]) | Ratio (Trichoderma viride [26]) | Ratio (Aspergillus ochraceus [27]) | Ratio (Talaromyces funiculosus [30]) | Ratio (Candida albicans [38]) | Ratio (Aspergillus niger [42])
70 µM: MFC (Aspergillus flavus [9]) | MIC (Pseudomonas aeruginosa [10]) | MIC (Escherichia coli [16]) | MFC (Candida albicans [19]) | MIC (Salmonella typhimurium [25]) | MBC (Bacillus cereus [28]) | MFC (Aspergillus niger [32]) | MFC (Penicillium ochrochloron [35]) | MFC (Aspergillus fumigatus [36]) | MIC (Micrococcus flavus [40]) | MFC (Talaromyces funiculosus [41])
35 µM: MIC (Aspergillus ochraceus [11]) | MIC (Candida albicans [23]) | MIC (Penicillium ochrochloron [34]) | MFC (Trichoderma viride [39]) | MIC (Bacillus cereus [43])
26.2 µM: MIC (Trichoderma viride [33])
90 µM: MBC (Salmonella typhimurium [1]) | MIC (Listeria monocytogenes [6]) | MBC (Pseudomonas aeruginosa [8]) | MBC (Enterococcus faecalis [13]) | MIC (Staphylococcus aureus [21]) | MIC (Enterococcus faecalis [29])
105 µM: MBC (Micrococcus flavus [7]) | MBC (Listeria monocytogenes [18]) | MBC (Staphylococcus aureus [37])
88 µM: MBC (Escherichia coli [17])
52.4 µM: MIC (Aspergillus ochraceus [2]) | MFC (Aspergillus ochraceus [12]) | MIC (Talaromyces funiculosus [15]) | MIC (Aspergillus flavus [20]) | MIC (Aspergillus niger [31])

CCNc1nc(C)c(C(=O)/C=C/c2cccc(F)c2)s1
34.5 µM: MIC (Aspergillus ochraceus [2]) | MIC (Talaromyces funiculosus [15]) | MIC (Candida albicans [23]) | MIC (Aspergillus niger [31]) | MIC (Trichoderma viride [33]) | MIC (Penicillium ochrochloron [34]) | MIC (Micrococcus flavus [40])
68.9 µM: MBC (Pseudomonas aeruginosa [8]) | MIC (Pseudomonas aeruginosa [10]) | MIC (Aspergillus ochraceus [11]) | MBC (Enterococcus faecalis [13]) | MIC (Escherichia coli [16]) | MFC (Candida albicans [19]) | MIC (Aspergillus flavus [20]) | MIC (Staphylococcus aureus [21]) | MBC (Bacillus cereus [28]) | MFC (Aspergillus niger [32]) | MFC (Penicillium ochrochloron [35]) | MFC (Aspergillus fumigatus [36]) | MFC (Trichoderma viride [39]) | MFC (Talaromyces funiculosus [41])
51.7 µM: MBC (Salmonella typhimurium [1]) | MIC (Salmonella typhimurium [25]) | MIC (Enterococcus faecalis [29]) | MIC (Bacillus cereus [43])
103 µM: MBC (Staphylococcus aureus [37])
86.2 µM: MIC (Listeria monocytogenes [6]) | MBC (Micrococcus flavus [7]) | MFC (Aspergillus flavus [9]) | MFC (Aspergillus ochraceus [12]) | MBC (Escherichia coli [17]) | MBC (Listeria monocytogenes [18])
10: Ratio (Penicillium ochrochloron [3]) | Ratio (Aspergillus ochraceus [4]) | Ratio (Aspergillus fumigatus [5]) | Ratio (Pseudomonas aeruginosa [14]) | Ratio (Candida albicans [22]) | Ratio (Penicillium ochrochloron [24]) | Ratio (Trichoderma viride [26]) | Ratio (Aspergillus ochraceus [27]) | Ratio (Talaromyces funiculosus [30]) | Ratio (Candida albicans [38]) | Ratio (Aspergillus niger [42])
